The entries come from a sample that favours hits as a whole.
Lmaj promast: Leishmania major promastigote growth inhibition. Leishmania major promastigotes, resazurin fluorescence viability. inhibition, % at 10 µM. actives 9% (n = 200,000); in the data active = inhibition above about 50%;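 note: promastigotes grown with compound for 44 hours at 28 °C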
T cruzi repl: blocks replication of Trypanosoma cruzi | T. cruzi beta-gal in NIH3T3, luminescence, 90 h | inhibition, % (concentration not given with the values) | actives 1.4% (n = 300,000) | AID 1885;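 active = mean inhibition across valid replicates above about 55%, limit read from the data; inconclusive = mean below that limit but half or more replicates reach it; inactive = mean below it, under half of replicates reach it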;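 note: signal also drops with host cell toxicity which is not excluded here; 0% = plate median of DMSO wells and 100% = zero luminescence signal; higher percent means less beta-gal luminescence so fewer parasites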
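System: mouse NIH/3T3 fibroblasts infected with β-gal-expressing T. cruzi Tulahuen C4 / Input: NIH/3T3 cells, 5,000 per well / Buffer or medium: Low-serum DMEM with 2% FBS / Probe or stimulus: 5000 reporter trypomastigotes per well / Schedule: ≥90 h infection period, 3 h prior cell attachment / Measured by: GalScreen luminescence, 60 min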
CHOP inh: inhibitors of CHOP induction in ER stress response | actives 3.8% (n = 220,000) | CHO-K1 CHOP-promoter luciferase, tunicamycin-induced, 15-18 h | inhibition, % at 10 µM | AID 2732;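 active = compounds that reduced the stress-induced luciferase reporter signal by more than about 70% of percent inhibition, limit read from the data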;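 note: 0% = tunicamycin plus vehicle and 100% = wells without tunicamycin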
UPR XBP1 act: adaptive UPR (XBP1) activation; CHO-XBP1 luciferase reporter, IRE1-XBP1 UPR activation, luminescence; percent of tunicamycin response, DMSO as zero; actives 0.33% (n = 330,000); activation, % at 20 µM;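 active = versus positive control, 20 µM dose yields 30% or more activation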;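 note: 100% = tunicamycin at 10 µg/mL and 0% = DMSO only wells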
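Assay system: IRE1-XBP1 luciferase reporter CHO line. Input: 1000 cells/well. Buffer or medium: F12 with 10% serum. Doses: 20 µM, 1% DMSO. Times: overnight seeding at 37 °C, 6 h compound treatment at 37 °C. Technique: Steady-Glo luciferase glow luminescence, 10 min after reagent addition.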
Dynein cargo inh: blocks dynein driven cargo transport along microtubules. z-score, hits read low. actives 0.47% (n = 220,000). 3617.4 mouse cells, GR-EGFP nuclear translocation imaging; test concentration mostly 20 µM; stimulated with dexamethasone, 1 µM; stronger effect = lower value. AID 1381;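 active = plate z-score of nuclear minus cytoplasmic receptor signal below a set negative limit, without overly bright fluorescence or cell loss, cut at about -3.5 in these data, passing the limit was not always enough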;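 note: z-score of nuclear minus cytoplasmic ring GR-EGFP intensity difference per well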
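Buffer or medium: tet-free medium with charcoal-stripped serum / Also added: dexamethasone agonist, 1.0 µM final, for 30 min / Timing: induction 48 h, compound 1 h, agonist 30 min / Measured by: high-content fluorescence imaging after fixation / Read-out: nuclear-to-cytoplasmic GR-EGFP distribution per well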
UPR CHOP act: apoptotic UPR (CHOP) activation. CHO-CHOP luciferase reporter, luminescence; percent of tunicamycin response over DMSO baseline. activation, % at 10 µM. actives 0.34% (n = 330,000). AID 449763;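 active = at 10 µM dose, activation of 40% or more, normalized to positive control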;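 note: 100% = tunicamycin at 10 µg/mL and 0% = DMSO alone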
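Assay system: CHO-CHOP cells, stable luciferase reporter of PERK-eIF2a-CHOP signalling / Buffer or medium: F12 plus 10% serum / Compound dosing: one dose, 10 µM in 0.5% DMSO / Times: 6 h compound treatment, 37 °C / Technique: luciferase luminescence / Read-out: % reporter activation, DMSO baseline versus tunicamycin full activation / Benchmarks: tunicamycin and DMSO controls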
Starred values were filed as active, the others as inactive; ? = inconclusive; . = not tested or not shown.

SMILES	Lmaj promast	T cruzi repl	CHOP inh	UPR XBP1 act	Dynein cargo inh	UPR CHOP act
COc1ccc(Oc2cn[nH]c2-c2ccc(O)cc2O)cc1	58*	10	20	2	-0.72	-3
C=CCOc1ccccc1CN1CCCCCC1	.	-8	.	-1	.	-1
COc1ccccc1OS(=O)(=O)c1ccc(NC(C)=O)cc1	8	8	10	-2	0.93	2
Cc1ccc(OCCn2c(SCCO)nc3c(N)ncnc32)cc1	.	-3	.	0	.	1
O=C(COC(=O)c1cc(C(F)(F)F)cc(C(F)(F)F)c1)NCc1ccc(Cl)cc1	50*	-4	73*	4	-0.26	0
CNC(=S)Nc1ccc(OCc2ccccc2)cc1	-1	-14	-7	-3	-1	0
COc1ccc(OC)c(NC(=O)COC(=O)C2CCCCC2)c1	.	.	.	-2	.	0
CCOC(=O)C1(CC)Oc2ccccc2C(c2ccc(OC)cc2)=C1C(=O)OC (configuration not stated)	.	.	.	-5	.	2
CC(/C=N/NC(=O)c1cc(-c2ccc(C)o2)[nH]n1)=C\c1ccccc1	-1	-12	94*	-1	0.64	-2
CS(=O)(=O)NCCCCNc1ccc(C(F)(F)F)cc1[N+](=O)[O-]	9	15	7	-2	-0.083	0
CN(C(=O)COC(=O)CNC(=O)c1ccc(C(C)(C)C)cc1)c1c(N)n(Cc2ccccc2)c(=O)[nH]c1=O	.	-18	.	-1	.	2
O=C(c1ccccc1)c1ccc(OCC(O)CN2CCN(S(=O)(=O)N3CCCCC3)CC2)cc1 (configuration not stated)	35	12	41	0	1	0
CCCCOC(=O)Nc1nnc(-c2ccccc2OC)s1	-3	12	83*	0	-0.54	-1
Cn1c(CNc2nc3ccccc3n2C)nc2ccccc21	50*	-4	0	1	1.1	0
CNC(=S)N(CCc1c(C)[nH]c2ccc(Cl)cc12)Cc1cccs1	43	60*	-3	-2	0.47	1
COc1ccc(C(=O)C2CCCN(C(=O)COc3ccc(C(C)=O)cc3)C2)cc1F (configuration not stated)	7	9	0	-2	-0.085	0
CCC(C)[C@H](NC(=O)NC1CCN(Cc2ccccc2)CC1)C(=O)OC (some centres not stated)	70*	-5	-21	-2	0.81	1
CC(C)(C)C(O)(CC#CCN1CCCC1)c1ccccc1 (configuration not stated)	69*	40	19	5	-0.49	-1
Cc1ccc(C)c(-n2nnnc2SCC(=O)c2ccc3c(c2)NC(=O)CO3)c1	-7	7	81*	-1	-0.23	-1
N#CC1=C(N)Oc2c(oc(CO)cc2=O)C1c1ccsc1 (configuration not stated)	-24	-18	31	1	0.055	1
CCNC(=S)Nc1cc(OCC)c(N2CCOCC2)cc1OCC	64*	12	6	-1	-0.19	1
O=c1cc(N2CCCCC2)c(-c2ccccc2)nn1Cc1c(Cl)cccc1Cl	27	42	5	-2	0.36	0
CCC(Sc1nnnn1-c1ccccc1)C(=O)Nc1nc2ccccc2s1 (configuration not stated)	18	15	89*	-2	-0.26	0
NS(=O)(=O)c1ccc(CCNc2ccnc3cc(Cl)ccc23)cc1	.	-11	.	-6	.	-2
COc1ccc(NC(=S)N(CCN(C)C)Cc2cccs2)cc1	7	3	5	-1	1.3	1
SMILES	Lmaj promast	T cruzi repl	CHOP inh	UPR XBP1 act	Dynein cargo inh	UPR CHOP act
Cc1ccc(C(c2nnnn2C2CCCCC2)N(C)C2CCCCC2)cc1 (configuration not stated)	72*	43	63	-6	-0.66	-1
CCCC(=O)NC(c1ccc(C)cc1)c1ccc2cccnc2c1O (configuration not stated)	.	72*	.	-2	.	16
Cc1ccc(/C=C2/SC(=S)N(CCCC(=O)Nc3ccc(O)cc3)C2=O)cc1	16	34	94*	-3	0.099	-4
Cc1cccc(C)c1NC(=O)C(NC=O)c1ccc(Cl)cc1 (configuration not stated)	-3	2	-10	1	-0.14	-1
O=C(NC1CC(=O)N(c2ccc(Cl)cc2)C1)C1CC1 (configuration not stated)	.	0	.	-2	.	1
COc1ccccc1NC(=O)c1ccc(Br)c(S(=O)(=O)N2CCCC2)c1	.	20	.	-2	.	1
CC(=O)/C=C\c1ccccc1OC(=O)c1cc2ccccc2oc1=O	.	-18	.	-4	.	2
Cc1nn(-c2ccccc2)c2c1C(c1ccc(Br)s1)C(C#N)=C(N)O2 (configuration not stated)	81*	.	65	.	1	.
Cc1cc(C)cc(OCC(=O)Nc2ccc3c4c(cccc24)CC3)c1	-3	-15	65	-1	0.082	-1
OCCNCCOc1ccccc1-c1ccccc1	1	-11	30	-2	0.39	-2
CC(C)(C)c1ccc(NC(=O)COc2ccc(-n3ccnc3)cc2)cc1	67*	59*	74*	-8	-0.52	2
COc1ccc(S(=O)(=O)N[C@@H](Cc2ccc(Cl)cc2)C(=O)N2CC[C@@]3(O)CCCC[C@H]3C2)cc1	86*	7	2	-2	2.9	-1
CN1CCc2cc3c(c4c2[C@H]1[C@H](O)c1ccccc1-4)OCO3	96*	42	6	-1	-1	-2
COc1ccccc1NS(=O)(=O)c1cc(C(=O)N2CC(C)CC(C)C2)ccc1C (configuration not stated)	8	4	19	-1	-0.23	-1
Cc1ccc(CNC(=O)C2CCC(=O)N(C3CC3)C2)cc1 (configuration not stated)	.	-16	.	-3	.	2
N#CC(c1ccccc1)C1CCN(Cc2ccccc2)CC1 (configuration not stated)	88*	9	-15	-1	-1.7	3
CCc1nnc(NS(=O)(=O)c2ccc(NCc3ccccc3O)cc2)s1	.	-4	.	0	.	-1
CC1CCN(C(=O)c2[nH]cnc2C(=O)N[C@@H](C)c2ccccc2)CC1	.	.	.	-3	.	0
COc1ccc(CCC(=O)N2CCCSC2=Nc2ccc(C(C)=O)cc2)cc1	98*	3	9	1	0.25	3
CCC(=O)NC(=S)Nc1ccc(NC(=O)c2cccc([N+](=O)[O-])c2C)cc1	58*	-6	18	-1	-0.32	2
CC(=O)NC1=C(N(C)C2CCS(=O)(=O)C2)C(=O)c2ccccc2C1=O (configuration not stated)	19	-3	75*	-1	-1.5	17
N#Cc1cc(Cl)c(N2CCOCC2)cc1C#N	-3	-15	15	-1	1.6	1
CC1(C)N=C(SCC(=O)Nc2ccccc2)C(c2ccc(Cl)cc2)=N1	29	0	4	1	2	0
CCn1c(NCc2cc(Br)ccc2NS(=O)(=O)c2ccc(C)cc2)nc2ccccc21	100*	64*	15	-2	-0.98	0
Cc1ccc(OCC2Cn3c(nc4c3c(=O)[nH]c(=O)n4C)O2)cc1C (configuration not stated)	.	-7	.	-3	.	0

Assay outcomes deposited in PubChem BioAssay by several laboratories.
